The nature of series [1]: Agonist activity at human alpha7 nAChR/mouse 5HT3 chimeric receptor expressed in SH-EP1 cells assessed as increase in intracellular calcium level relative to 100 uM nicotine. The class given is functional. The gist of the method: (§1)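 α7-5HT3 chimera stably in SH-EP1 cells grown to confluence; loaded with Calcium Green 1 AM (2 μM final) 60 min at 37 °C. Compound added directly; calcium rise read by FLIPR (excitation 488 nm, emission >525 nm).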

Series [2] concerns the target Neuronal acetylcholine receptor subunit alpha-7 (Rattus norvegicus, UniProt Q05941). Briefly: Displacement of [125I]BTX from rat alpha7 nicotinic acetylcholine receptor expressed in GH4C1 cells. Type of series: cell-based, GH4-C1. The essentials:
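GH4C1 membranes (20 mM HEPES, 118 mM NaCl, 4.5 mM KCl, 2.5 mM CaCl2, 1.2 mM MgSO4, pH 7.5) incubated 2 h at 37 °C with [125I]α-bungarotoxin 0.4 nM final. Nonspecific binding with 1 μM methyllycaconitine; filtration onto PEI-treated GF/B filters. Ki = IC50/(1+[L]/KD); six-point curves in triplicate; geometric mean with 95% CI.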
Background: Loss of bound radioactivity is the signal in a displacement assay; it reports binding, not function.

For series [3], the target named is T1, 5-hydroxytryptamine receptor 3A (Mus musculus, UniProt P23979).
T1 sequence (P23979 whole entry): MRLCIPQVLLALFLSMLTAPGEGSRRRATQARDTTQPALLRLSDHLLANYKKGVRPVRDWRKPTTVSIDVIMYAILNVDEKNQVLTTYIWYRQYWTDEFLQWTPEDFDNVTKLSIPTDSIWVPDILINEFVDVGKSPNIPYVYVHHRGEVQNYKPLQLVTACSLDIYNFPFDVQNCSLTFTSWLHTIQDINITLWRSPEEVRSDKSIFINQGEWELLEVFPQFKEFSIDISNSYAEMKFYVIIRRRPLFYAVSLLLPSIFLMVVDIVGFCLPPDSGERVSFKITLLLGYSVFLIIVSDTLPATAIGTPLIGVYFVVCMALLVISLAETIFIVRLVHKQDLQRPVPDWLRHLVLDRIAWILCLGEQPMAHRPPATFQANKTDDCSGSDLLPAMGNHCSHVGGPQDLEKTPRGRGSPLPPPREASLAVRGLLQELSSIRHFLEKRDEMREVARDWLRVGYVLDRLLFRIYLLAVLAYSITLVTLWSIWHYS
Briefly: Displacement of [3H]LY278584 from mouse 5HT3 receptor expressed in HEK293 cells. The class given is cell-based. The essentials:
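Mouse 5-HT3A in HEK293 cell homogenate, 20 mM Tris-HCl pH 7.4 with 154 mM NaCl. [3H]LY278584 1 nM final; nonspecific binding with 10 μM ICS205-930; 60 min at 37 °C, then filtration onto PEI-soaked GF/B. Ki by Cheng-Prusoff; mean of three six-point curves in triplicate in one assay; tropisetron standard.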

The nature of series [4]: Agonist activity at human alpha7 nAChR/mouse 5HT3 chimeric receptor expressed in SH-EP1 cells assessed as increase in intracellular calcium level. Type of series: functional, cell-based. The essentials:
as §1
In general terms: Calcium flux is commonly read through the fluorescence of an indicator in the cells.

For series [5], the target named is T2, 5-hydroxytryptamine receptor 3A (Homo sapiens, UniProt P46098).
T2 sequence (P46098 whole entry): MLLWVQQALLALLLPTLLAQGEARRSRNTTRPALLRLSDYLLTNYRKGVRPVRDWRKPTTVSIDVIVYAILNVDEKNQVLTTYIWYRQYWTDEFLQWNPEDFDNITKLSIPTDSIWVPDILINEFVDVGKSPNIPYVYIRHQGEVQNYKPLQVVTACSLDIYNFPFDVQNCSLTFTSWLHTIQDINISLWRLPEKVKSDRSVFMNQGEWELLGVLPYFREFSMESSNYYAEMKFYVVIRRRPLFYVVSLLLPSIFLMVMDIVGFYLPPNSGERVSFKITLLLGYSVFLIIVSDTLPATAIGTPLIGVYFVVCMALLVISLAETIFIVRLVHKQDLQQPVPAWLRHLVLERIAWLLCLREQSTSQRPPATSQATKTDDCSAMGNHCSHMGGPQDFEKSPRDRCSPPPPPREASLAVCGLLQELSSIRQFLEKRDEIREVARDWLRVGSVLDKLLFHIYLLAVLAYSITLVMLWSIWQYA
Briefly: […] at human 5HT3 receptor expressed in human skin epithelial cells assessed as stimulation of calcium flux by FLIPR assay. Type of series: functional, cell-based, Epithelial cell. The gist of the method:
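Human 5-HT3A stably in human skin epithelial cells, plated 15 000 cells/well 2 days ahead; loaded 1 h at 37 °C with Fluo-4 (8 μM final), washed into HBSS with 20 mM Tris-HEPES, 1 μM atropine, 4 mM Ca2+, pH 7.4. Compound added 2 min, then 5-HT challenge (250 nM final) 2 min; FLIPR calcium read.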

For the next series, the system named is CHO. Briefly: Toxicity in CHO cells assessed as induction of DNA fragments by in vitro micronucleus assay. The following applies: chinese hamster. Type of series: cell-based, Cricetulus griseus.
The target of series [6] is Voltage-gated inwardly rectifying potassium channel KCNH2 (Homo sapiens, UniProt Q12809).
Series [7] in a line: Selectivity for rat alpha7 nicotinic acetylcholine receptor over mouse 5HT3 receptor.
Series [8] concerns the target Neuronal acetylcholine receptor; alpha3/beta4 (Homo sapiens, UniProt P30926+P32297). Briefly: Displacement of [3H]epibatidine from alpha3beta4 nAChR expressed in IMR32 cells. The class given is cell-based, IMR-32. The gist of the method:
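Alpha3β4 binding in IMR32 cells with [3H]epibatidine radioligand. Six-point concentration-response curve run in triplicate and averaged.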

Where only a bound is given, the exact number is not on record here.

Sequence of Neuronal acetylcholine receptor subunit alpha-7 (Q05941 whole entry): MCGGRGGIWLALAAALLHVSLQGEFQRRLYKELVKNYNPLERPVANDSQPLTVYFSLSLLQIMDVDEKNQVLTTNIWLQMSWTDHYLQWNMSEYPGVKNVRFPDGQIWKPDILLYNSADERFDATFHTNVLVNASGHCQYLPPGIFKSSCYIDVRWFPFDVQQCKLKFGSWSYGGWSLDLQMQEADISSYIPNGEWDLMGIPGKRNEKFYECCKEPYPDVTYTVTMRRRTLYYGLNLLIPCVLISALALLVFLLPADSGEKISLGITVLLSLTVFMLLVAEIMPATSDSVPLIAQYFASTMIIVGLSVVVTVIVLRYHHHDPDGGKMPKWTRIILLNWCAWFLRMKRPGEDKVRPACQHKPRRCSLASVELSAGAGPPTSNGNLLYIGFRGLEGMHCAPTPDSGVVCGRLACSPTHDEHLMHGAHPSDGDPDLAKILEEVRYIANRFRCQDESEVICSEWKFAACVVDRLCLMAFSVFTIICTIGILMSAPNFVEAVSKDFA
Sequence of Voltage-gated inwardly rectifying potassium channel KCNH2 (Q12809 whole entry): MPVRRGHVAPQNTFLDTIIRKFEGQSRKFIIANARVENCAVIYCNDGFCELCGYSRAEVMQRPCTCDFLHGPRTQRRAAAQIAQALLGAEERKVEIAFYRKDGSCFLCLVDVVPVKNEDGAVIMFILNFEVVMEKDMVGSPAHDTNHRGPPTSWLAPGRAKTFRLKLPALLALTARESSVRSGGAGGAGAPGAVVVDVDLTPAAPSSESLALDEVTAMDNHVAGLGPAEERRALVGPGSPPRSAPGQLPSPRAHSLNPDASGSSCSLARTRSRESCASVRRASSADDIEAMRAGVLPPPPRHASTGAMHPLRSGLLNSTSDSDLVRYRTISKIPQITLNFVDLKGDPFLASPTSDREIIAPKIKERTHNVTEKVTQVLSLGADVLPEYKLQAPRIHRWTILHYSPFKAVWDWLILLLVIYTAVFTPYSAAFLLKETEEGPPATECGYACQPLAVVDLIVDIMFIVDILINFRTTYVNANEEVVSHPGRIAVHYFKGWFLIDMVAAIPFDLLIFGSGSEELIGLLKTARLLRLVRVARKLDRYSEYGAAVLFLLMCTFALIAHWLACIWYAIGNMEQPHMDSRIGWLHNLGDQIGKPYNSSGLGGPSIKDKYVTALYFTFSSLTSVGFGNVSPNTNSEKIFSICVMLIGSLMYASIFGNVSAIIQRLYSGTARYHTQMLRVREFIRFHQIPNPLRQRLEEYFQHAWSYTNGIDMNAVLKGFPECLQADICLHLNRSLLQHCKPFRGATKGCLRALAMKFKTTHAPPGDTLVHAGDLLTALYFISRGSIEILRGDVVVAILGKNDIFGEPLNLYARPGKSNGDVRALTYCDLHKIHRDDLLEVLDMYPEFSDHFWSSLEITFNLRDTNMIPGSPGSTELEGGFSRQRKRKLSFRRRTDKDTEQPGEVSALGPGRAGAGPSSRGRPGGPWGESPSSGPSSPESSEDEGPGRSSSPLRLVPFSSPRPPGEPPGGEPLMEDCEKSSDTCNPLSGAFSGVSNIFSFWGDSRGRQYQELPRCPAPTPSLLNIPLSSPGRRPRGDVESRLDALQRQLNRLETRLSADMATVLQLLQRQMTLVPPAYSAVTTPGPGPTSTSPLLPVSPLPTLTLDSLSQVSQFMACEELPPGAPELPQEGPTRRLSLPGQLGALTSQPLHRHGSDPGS
Sequence of Neuronal acetylcholine receptor; alpha3/beta4 (P30926 whole entry): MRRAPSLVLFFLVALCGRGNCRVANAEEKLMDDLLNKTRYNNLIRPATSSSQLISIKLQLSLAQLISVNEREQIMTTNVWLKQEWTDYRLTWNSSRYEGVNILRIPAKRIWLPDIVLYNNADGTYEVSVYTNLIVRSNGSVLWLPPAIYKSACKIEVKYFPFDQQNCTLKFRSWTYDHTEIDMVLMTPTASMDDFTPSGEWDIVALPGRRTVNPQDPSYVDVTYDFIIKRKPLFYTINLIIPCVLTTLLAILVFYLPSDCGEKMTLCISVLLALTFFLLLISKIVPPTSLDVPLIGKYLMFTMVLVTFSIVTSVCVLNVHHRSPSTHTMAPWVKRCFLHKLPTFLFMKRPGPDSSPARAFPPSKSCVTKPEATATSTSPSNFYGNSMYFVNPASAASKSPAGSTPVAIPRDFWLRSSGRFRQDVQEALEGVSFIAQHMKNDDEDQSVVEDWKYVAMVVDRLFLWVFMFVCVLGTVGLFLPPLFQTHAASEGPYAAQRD
Sequence of Neuronal acetylcholine receptor; alpha3/beta4 (P32297 whole entry): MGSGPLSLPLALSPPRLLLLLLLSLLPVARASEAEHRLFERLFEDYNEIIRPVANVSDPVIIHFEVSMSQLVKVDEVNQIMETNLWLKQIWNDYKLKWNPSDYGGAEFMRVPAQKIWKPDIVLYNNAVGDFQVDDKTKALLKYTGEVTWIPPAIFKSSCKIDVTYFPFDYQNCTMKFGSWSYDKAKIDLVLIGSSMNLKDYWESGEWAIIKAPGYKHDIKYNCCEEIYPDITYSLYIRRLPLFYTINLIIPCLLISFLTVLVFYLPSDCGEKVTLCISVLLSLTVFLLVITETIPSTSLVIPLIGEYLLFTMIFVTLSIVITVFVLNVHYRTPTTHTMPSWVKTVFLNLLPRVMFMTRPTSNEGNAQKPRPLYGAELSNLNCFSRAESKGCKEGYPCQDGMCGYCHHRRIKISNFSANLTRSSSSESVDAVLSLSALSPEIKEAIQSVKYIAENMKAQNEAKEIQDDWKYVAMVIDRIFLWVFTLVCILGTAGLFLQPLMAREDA

Take `Brc1cnc2nc(N3CCN4CCC3CC4)oc2c1`: the Efficacy in [1] was 64%. Further, the Ki – broadly, a measure of affinity in units of concentration, obtained from inhibition or displacement – in [2] amounted to 2.08 nM; in series [3] it was 926 nM. The concentration for a half-maximal effect (EC50) (as a rule, the concentration at which the effect is half-maximal) in series [4] stood at 240 nM. Besides, the IC50 (in general, the point on the concentration scale where inhibition reaches its midpoint) in series [5] amounted to 779 nM; in series [6], 2300 nM. Also, the Activity result in the series on CHO was “Toxic”.
Consider `Fc1cnc2nc(N3CCN4CCC3CC4)oc2c1`, for which the Efficacy in [1] is recorded as 64%. Besides, the Ki in series [2] worked out at 17.2 nM; in series [3] it was 6200 nM. Moreover, the EC50 in [4] came to 213 nM. Further, the IC50 came to 2480 nM in series [5] and 8700 nM in series [6]. Also, the Activity result in the series on CHO is listed as “Toxic”.
Consider `c1ccc(-c2ccc3oc(N4CCN5CCC4CC5)nc3n2)cc1`, for which the Efficacy in series [1] was determined as 71%. In addition, the inhibition constant (Ki) in series [2] was 3.22 nM; in series [3], over 3580 nM. The concentration for a half-maximal effect (EC50) in series [4] was 320 nM. The Ratio Ki in series [7] was 3.
The compound `O=c1c(Br)ccc2n1C[C@@H]1CNC[C@H]2C1` showed a half-inhibitory concentration (IC50) in series [8] of 15.6 nM.

The values are drawn from ChEMBL document CHEMBL1159071, “Discovery of 4-(5-methyloxazolo[4,5-b]pyridin-2-yl)-1,4-diazabicyclo[3.2.2]nonane (CP-810,123), a novel alpha 7 nicotinic acetylcholine receptor agonist for the treatment of cognitive disorders in schizophrenia: synthesis, SAR development, and in vivo efficacy in cognition models” (J Med Chem, 2010).
